Assay results published in ChEMBL document CHEMBL3259538, “Identification of the stereochemical requirements in the 4-aryl-2-cycloalkylidenhydrazinylthiazole scaffold for the design of selective human monoamine oxidase B inhibitors” (Bioorg Med Chem, 2014).

Key:
[1] = biological target: T1, Amine oxidase [flavin-containing] B (Homo sapiens, UniProt P27338); assay: biochemical; format: cell-based, BTI-TN-5B1-4
T1 sequence (P27338 whole entry): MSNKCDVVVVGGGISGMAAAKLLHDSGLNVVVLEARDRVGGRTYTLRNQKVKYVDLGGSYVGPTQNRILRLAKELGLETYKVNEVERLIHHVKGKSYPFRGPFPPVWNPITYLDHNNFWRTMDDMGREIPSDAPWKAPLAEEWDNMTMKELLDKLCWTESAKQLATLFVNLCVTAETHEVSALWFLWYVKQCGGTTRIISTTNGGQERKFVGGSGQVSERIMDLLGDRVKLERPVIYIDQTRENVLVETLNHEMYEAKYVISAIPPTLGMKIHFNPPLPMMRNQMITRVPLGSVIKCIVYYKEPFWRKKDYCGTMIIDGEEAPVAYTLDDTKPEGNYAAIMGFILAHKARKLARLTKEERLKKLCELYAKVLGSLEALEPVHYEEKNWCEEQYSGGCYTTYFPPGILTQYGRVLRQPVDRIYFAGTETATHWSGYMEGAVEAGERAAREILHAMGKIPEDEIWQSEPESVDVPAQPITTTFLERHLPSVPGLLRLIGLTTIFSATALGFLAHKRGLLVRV

BTI-TN-5B1-4 = assay: Selectivity index, ratio of IC50 for human recombinant MAO-A expressed in baculovirus-infected BTI-TN-5B1-4 cell microsomes to IC50 for human recombinant MAO-B expressed in baculovirus-infected BTI-TN-5B1-4 cell microsomes
[2] = biological target: T2, Amine oxidase [flavin-containing] A (Homo sapiens, UniProt P21397); assay: Inhibition of human recombinant MAO-A expressed in baculovirus-infected BTI-TN-5B1-4 cell microsomes assessed as decrease in H2O2 production using p-tyramine as substrate preincubated for 15 mins by Amplex Red reagent based fluorimetric method
T2 sequence (P21397 whole entry): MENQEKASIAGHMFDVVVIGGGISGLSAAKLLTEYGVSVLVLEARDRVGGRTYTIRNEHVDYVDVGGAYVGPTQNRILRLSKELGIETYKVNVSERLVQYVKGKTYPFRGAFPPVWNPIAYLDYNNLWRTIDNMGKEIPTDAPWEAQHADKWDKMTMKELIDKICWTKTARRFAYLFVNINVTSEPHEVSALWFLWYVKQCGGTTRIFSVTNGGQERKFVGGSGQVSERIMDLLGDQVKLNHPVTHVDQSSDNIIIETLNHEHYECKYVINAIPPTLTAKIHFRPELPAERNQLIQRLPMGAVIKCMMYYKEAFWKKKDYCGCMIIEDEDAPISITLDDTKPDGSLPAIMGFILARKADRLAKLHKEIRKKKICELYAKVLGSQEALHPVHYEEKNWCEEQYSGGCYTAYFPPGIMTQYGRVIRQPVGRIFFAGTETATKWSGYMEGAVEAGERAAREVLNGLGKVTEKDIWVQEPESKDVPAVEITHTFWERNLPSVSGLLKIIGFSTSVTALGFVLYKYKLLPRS

[3] = biological target: T2, Amine oxidase [flavin-containing] A; assay: Inhibition of human recombinant MAO-A expressed in baculovirus-infected BTI-TN-5B1-4 cell microsomes assessed as decrease in H2O2 production using p-tyramine as substrate at 100 uM preincubated for 15 mins by Amplex Red reagent based fluorimetric method; conditions: bti-tn-5b1-4, 100 µM
Method in brief: (§1)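 Microsomal enzyme in 0.05 M sodium phosphate, pH 7.4. The enzyme amount was adjusted so that controls oxidize 165 pmol p-tyramine/min. Drug and enzyme were preincubated for 15 min at 37 °C. Final 200 µM Amplex Red and 1 U/mL HRP were then added. Resorufin fluorescence (ex 545/em 590 nm) was read linearly over 15 min at 37 °C. Background without enzyme was subtracted, and drug interference was checked with Amplex Red alone.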

[4] = biological target: T1, Amine oxidase [flavin-containing] B; assay: Inhibition of human recombinant MAO-B expressed in baculovirus-infected BTI-TN-5B1-4 cell microsomes assessed as decrease in H2O2 production using p-tyramine as substrate at 1 mM preincubated for 15 mins by Amplex Red reagent based fluorimetric method; conditions: bti-tn-5b1-4, 1000 µM
Method in brief: as §1

Structure (SMILES) | IC50 [1] [nM] | IC50 [2] [nM] | inhibition (INH) [3] | inhibition (INH) [4] | Ratio IC50 (BTI-TN-5B1-4)
CC1CC/C(=N\Nc2nc(-c3ccc([N+](=O)[O-])cc3)cs2)C1 (mixture of isomers) | 376 | – | Not Active | – | > 266
CC1CC/C(=N\Nc2nc(-c3ccc(C#N)cc3)cs2)C1 (mixture of isomers) | 227 | 11100 | – | – | 49
CC1CC/C(=N\Nc2nc(-c3ccc(F)cc3F)cs2)C1 (mixture of isomers) | 9.34 | 16900 | – | – | 1810
O=C1Nc2ccccc2C1=O [ISATIN] | – | – | Not Active | – | –
O=C(NCCN1CCOCC1)c1ccc(Cl)cc1 [MOCLOBEMIDE] | – | – | – | Not Active | –

The remaining molecules from weak to strong by IC50 [1], led by results:

IC50 [1] [nM] | IC50 [2] [nM] | inhibition (INH) [3] | inhibition (INH) [4] | Structure (SMILES) | Ratio IC50 (BTI-TN-5B1-4)
8.31 | 19200 | – | – | CC1CCC/C1=N\Nc1nc(-c2ccc([N+](=O)[O-])cc2)cs1 (mixture of isomers) | 2310
5.32 | 15500 | – | – | C[C@@H]1CCC(=NNc2nc(-c3ccc(F)cc3F)cs2)C1 | 2920
5.06 | 13100 | – | – | C[C@@H]1CC/C(=N\Nc2nc(-c3ccc(F)cc3F)cs2)C1 | 2580
2.91 | 13800 | – | – | C[C@@H]1CC/C(=N/Nc2nc(-c3ccc(F)cc3F)cs2)C1 | 4740
